Experimental data from ChEMBL document CHEMBL3593200, “NO-donor thiacarbocyanines as multifunctional agents for Alzheimer's disease” (Bioorg Med Chem, 2015).
Activity calls are given as the source filed them. The rule behind the calls is not given here.

Assays:
[1] = molecular target: Soluble guanylate cyclase (Homo sapiens) (UniProt Q02153+O75343+P33402+Q02108); assay: Activation of sGC in human hCMEC/D3 cells assessed as production of cGMP per million cells using [3H]-cGMP after 1 hr by liquid scintillation counting; type: cell-based; details: CMEC/D3
Method in brief: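 hCMEC/D3 cells (1×10^6, collagen-coated wells, supplemented EBM-2, 37°C, 5% CO2) switched to Hepes-Ca2+ buffer pH 7.4 with 1 mM IBMX. Exposed 1 h at 37°C to 0.1, 1, 5 or 10 μM; SNP 1 mM as reference NO donor. Ethanol-permeabilized, residue taken up in Tris-EDTA pH 8. cGMP quantified by [3H]-cGMP competitive radioimmunoassay with scintillation counting against a [3H]-cGMP titration curve; expressed as pmol/10^6 cells. Mean ± SEM, one-way ANOVA.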

[2] = Cytotoxicity against human hCMEC/D3 cells up to 1 uM after 18 hrs by lactate dehydrogenase assay; type: cell-based; details: hcmec/d3, 18 h
[3] = Cytotoxicity against human hCMEC/D3 cells at 10 to 20 uM after 18 hrs by lactate dehydrogenase assay; type: cell-based; details: hcmec/d3, 18 h
[4] = molecular target: T1, Amyloid-beta precursor protein (Homo sapiens, UniProt P05067); assay: Inhibition of Amyloid beta (1 to 40) (unknown origin) aggregation assessed as amount of fibrils formation after 2 hrs by thioflavin T based spectrofluorimetric method
T1 sequence (P05067 whole entry): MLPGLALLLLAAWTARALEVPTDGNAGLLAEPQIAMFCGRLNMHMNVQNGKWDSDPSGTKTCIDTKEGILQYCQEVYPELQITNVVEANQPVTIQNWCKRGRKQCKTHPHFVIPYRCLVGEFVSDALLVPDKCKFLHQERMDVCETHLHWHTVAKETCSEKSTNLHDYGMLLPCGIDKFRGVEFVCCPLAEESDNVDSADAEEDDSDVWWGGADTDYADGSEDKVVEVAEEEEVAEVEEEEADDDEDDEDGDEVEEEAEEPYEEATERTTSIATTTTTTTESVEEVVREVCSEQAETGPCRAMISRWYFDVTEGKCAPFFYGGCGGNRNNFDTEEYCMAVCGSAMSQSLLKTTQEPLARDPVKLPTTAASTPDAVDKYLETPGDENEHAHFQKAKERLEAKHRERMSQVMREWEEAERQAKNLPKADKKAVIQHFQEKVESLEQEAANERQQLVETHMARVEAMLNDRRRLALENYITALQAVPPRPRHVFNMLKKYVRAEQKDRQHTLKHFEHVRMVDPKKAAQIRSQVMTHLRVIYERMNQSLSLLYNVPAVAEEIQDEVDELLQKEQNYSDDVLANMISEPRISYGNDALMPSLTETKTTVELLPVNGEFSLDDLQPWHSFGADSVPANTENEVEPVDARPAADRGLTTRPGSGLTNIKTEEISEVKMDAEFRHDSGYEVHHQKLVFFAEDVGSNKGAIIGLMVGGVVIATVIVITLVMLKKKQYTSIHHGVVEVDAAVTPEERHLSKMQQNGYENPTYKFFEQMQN
Method in brief: (§1)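 Aβ40 pretreated in HFIP to remove preaggregates, then 30 μM peptide incubated 2 h at room temperature with inhibitor in PBS pH 7.4 (2% HFIP, 5% DMSO). ThT (3 μM, in 50 mM phosphate pH 6.0) fluorescence read at ex 450/em 486 nm. Inhibition = 100 − [(Fi−Fb)/F0×100]. IC50 from 5–7 concentrations in triplicate, ≥3 independent experiments, nonlinear regression; weaker compounds given as % inhibition ± SE at 100 μM.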

[5] = molecular target: Microtubule-associated protein tau (Homo sapiens) (UniProt P10636); assay: Inhibition of wild type human recombinant tau 2N4R aggregation assessed as reduction of formation rate and number of aggregates at 1 uM after 48 hrs using Congo Red staining
Microtubule-associated protein tau (Homo sapiens), sequence (P10636 whole entry): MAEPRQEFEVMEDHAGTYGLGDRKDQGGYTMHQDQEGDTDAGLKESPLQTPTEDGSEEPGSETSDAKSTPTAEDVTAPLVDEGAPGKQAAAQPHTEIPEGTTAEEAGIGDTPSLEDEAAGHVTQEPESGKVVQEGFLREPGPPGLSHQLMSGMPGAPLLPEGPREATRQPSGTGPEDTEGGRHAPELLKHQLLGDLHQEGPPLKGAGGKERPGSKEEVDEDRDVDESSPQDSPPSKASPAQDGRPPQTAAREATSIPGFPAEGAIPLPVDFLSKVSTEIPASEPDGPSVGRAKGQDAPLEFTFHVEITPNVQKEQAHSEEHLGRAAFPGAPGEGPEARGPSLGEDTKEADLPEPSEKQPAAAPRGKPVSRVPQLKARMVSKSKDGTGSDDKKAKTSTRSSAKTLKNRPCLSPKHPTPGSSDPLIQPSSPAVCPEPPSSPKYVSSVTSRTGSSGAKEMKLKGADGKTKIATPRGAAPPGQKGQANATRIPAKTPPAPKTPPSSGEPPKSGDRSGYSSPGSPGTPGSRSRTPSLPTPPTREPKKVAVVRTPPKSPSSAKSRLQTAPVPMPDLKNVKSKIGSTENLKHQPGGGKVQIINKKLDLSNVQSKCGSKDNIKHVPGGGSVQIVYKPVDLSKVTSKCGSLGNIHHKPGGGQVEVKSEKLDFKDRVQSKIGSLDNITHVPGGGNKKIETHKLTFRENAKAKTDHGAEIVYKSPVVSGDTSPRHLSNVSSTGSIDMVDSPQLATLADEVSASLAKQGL
Method in brief: (§2)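 Recombinant human tau 2N4R, expressed in E. coli BL21(DE3), used at 8 μM with 300 μg/mL heparin in 35 mM MES pH 7.4, 1 mM DTT at 37°C, alone or with compound at 1 μM (final). Aliquots taken at 2 and 5 days, stained with Congo Red and examined under polarized light; also negatively stained with uranyl acetate for EM at 30,000 magnification.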

[6] = molecular target: Microtubule-associated protein tau (Homo sapiens) (UniProt P10636); assay: Inhibition of wild type human recombinant tau 2N4R aggregation assessed as reduction of formation rate and number of aggregates at 1 uM after 5 days using Congo Red staining; method in brief: as §2
Brain = assay: Synaptic plasticity activity in hippocampal brain slices of C57BL/6 mouse assessed as protection against amyloid beta (1 to 42)-induced long-term potentiation inhibition after 20 mins; type: functional; set-up: scale not given: the % may be the effect or the level left
Method in brief: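 Hippocampal slices (400 μm) from 30-day-old male C57BL/6 mice, recovered at 32°C in ACSF. Oligomerized Aβ42 (final 200 nM) was mixed with compound (final 2 μM), pre-incubated 30 min, then perfused 20 min before HFS. Schaffer collateral stimulation; CA1 fEPSP peak amplitude recorded 60 min post-HFS. LTP taken as mean over 55–60 min as % of baseline. Mean ± SEM, unpaired t-test.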

[7] = molecular target: T1, Amyloid-beta precursor protein; assay: Inhibition of Amyloid beta (1 to 42) (unknown origin) aggregation assessed as amount of fibrils formation after 5 days by thioflavin T based spectrofluorimetric method
[8] = molecular target: T1, Amyloid-beta precursor protein; assay: Inhibition of Amyloid beta (1 to 40) (unknown origin) aggregation assessed as amount of fibrils formation at 100 uM after 2 hrs by thioflavin T based spectrofluorimetric method; method in brief: as §1

| Activity [1] | IC50 [4] | inhibition [5] | inhibition [6] | IC50 [7] | inhibition [8] | inhibition [4] | SMILES | Activity [2] | Activity [3] | Activity (Brain) |
| --- | --- | --- | --- | --- | --- | --- | --- | --- | --- | --- |
| – | 4.5 µM | – | – | – | – | – | CN(C)c1ccc2nc3ccc(=[N+](C)C)cc-3sc2c1 | – | – | – |
| Dose-dependent effect | – | – | – | – | 26% | – | CCN1/C(=C/C=C/c2sc3ccccc3[n+]2CC)Sc2ccc(OCc3no[n+]([O-])c3C(N)=O)cc21.[I-] | Non-toxic | Non-toxic | – |
| Dose-dependent effect | – | Active | Active | – | 26% | – | CCN1/C(=C/C=C/c2sc3ccc(OCCCO[N+](=O)[O-])cc3[n+]2CC)Sc2ccc(OCCCO[N+](=O)[O-])cc21.O=S(=O)([O-])C(F)(F)F | Non-toxic | Non-toxic | – |
| Dose-dependent effect | – | – | – | – | – | inactive | CCCOc1ccc2c(c1)N(CC)/C(=C/C=C/c1sc3ccc(OCCC)cc3[n+]1CC)S2.[I-] | Non-toxic | Non-toxic | – |
| Dose-dependent effect | – | – | – | – | 17% | – | CCN1/C(=C/C=C/c2sc3ccc(OCc4no[n+]([O-])c4C(N)=O)cc3[n+]2CC)Sc2ccc(OCc3no[n+]([O-])c3C(N)=O)cc21.O=S(=O)([O-])C(F)(F)F | Non-toxic | Non-toxic | – |

The remaining lines, values behind:

| SMILES | Activity [1] | IC50 [4] | inhibition [5] | inhibition [6] | IC50 [7] | inhibition [8] | inhibition [4] | Activity [2] | Activity [3] | Activity (Brain) |
| --- | --- | --- | --- | --- | --- | --- | --- | --- | --- | --- |
| CCN1/C(=C/C=C/c2sc3ccccc3[n+]2CC)Sc2ccc(OCCCO[N+](=O)[O-])cc21.[I-] | Dose-dependent effect | 8.1 µM | Active | Active | 7.7 µM | – | – | Non-toxic | Non-toxic | 69.3% |
| CCN1/C(=C/C=C/c2sc3ccccc3[n+]2CC)Sc2ccccc21.[I-] | – | 3.1 µM | – | – | 3.3 µM | – | – | Non-toxic | Non-toxic | 34.7% |
| CCN1/C(=C/C=C/c2sc3ccccc3[n+]2CC)Sc2ccc(Oc3no[n+]([O-])c3-c3ccccc3)cc21.[I-] | Dose-dependent effect | 1.8 µM | Active | Active | 1.6 µM | – | – | Non-toxic | Non-toxic | 90.8% |
| CCCOc1ccc2c(c1)N(CC)/C(=C/C=C/c1sc3ccccc3[n+]1CC)S2.[I-] | Dose-dependent effect | 7 µM | – | – | 0.8 µM | – | – | Non-toxic | Non-toxic | – |
| CCN1/C(=C/C=C/c2sc3ccccc3[n+]2CC)Sc2ccc(Oc3no[n+]([O-])c3S(=O)(=O)c3ccccc3)cc21.[I-] | Dose-dependent effect | 21 µM | Active | Active | – | – | – | Non-toxic | Non-toxic | – |
